≈ marks a conversion by molar mass, not a printed value. Values belong to the molecule of their own block, whether it stands above or below them. Calls of active or inactive are those of the source. The calls are words filed in the database; no cut-off is given here.
Columns and labels:
Bacillus subtilis [1] = experiment: Antimicrobial activity against Bacillus subtilis ATCC 6633 after 24 hrs by microdilution technique; type: functional; details: for MIC: ATCC 6633, 24 h
Procedure, shortened: (§1)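 MIC by microdilution per NCCLS 1997 guidelines. Bacteria were subcultured overnight on Mueller-Hinton agar at 37 °C and passaged at least twice. Compounds were serially two-fold diluted in DMSO from 1024 to 16, mixed with nutrient agar, and inoculated. Incubation was 37 °C in a humid chamber for 24 h. MIC = lowest concentration completely inhibiting macroscopic growth. DMSO, organism-only and medium-only wells served as controls.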

Rattus norvegicus [2] = experiment: Antiinflammatory activity in male Sprague-Dawley rats assessed as inhibition of carrageenan-induced rat paw edema dosed subcutaneously equimolar to 70 mg/kg, sc ibuprofen administered 1 hr before carrageenan challenge measured 2 hrs post carrageenan challenge relative to control; type: functional; details: route subcutaneous
Procedure, shortened: (§2)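 Male Sprague-Dawley rats, 150–170 g, 5 per group. Compounds were given subcutaneously in DMSO at doses equimolar to the reference. One hour later, 0.1 mL of 1% carrageenan was injected subplantar into the right hind paw. Right-minus-left paw volume was read by water plethysmometer at 1, 2, 3 and 4 h. %inhibition = (1 − swelling treated/swelling control) × 100. Controls received DMSO s.c. Mean ± SE reported.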

Rattus norvegicus [3] = experiment: Antiinflammatory activity in male Sprague-Dawley rat assessed as inhibition of carrageenan-induced rat paw edema dosed subcutaneously equimolar to 70 mg/kg, sc ibuprofen administered 1 hr before carrageenan challenge measured 1 hr post carrageenan challenge relative to control; type: functional; details: route subcutaneous; procedure, shortened: as §2
Rattus norvegicus [4] = experiment: Antiinflammatory activity in male Sprague-Dawley rats assessed as inhibition of carrageenan-induced rat paw edema dosed subcutaneously equimolar to 70 mg/kg, sc ibuprofen administered 1 hr before carrageenan challenge measured 3 hrs post carrageenan challenge relative to control; type: functional; details: route subcutaneous; procedure, shortened: as §2
Rattus norvegicus [5] = experiment: Antiinflammatory activity in male Sprague-Dawley rats assessed as inhibition of carrageenan-induced rat paw edema dosed subcutaneously equimolar to 70 mg/kg, sc ibuprofen administered 1 hr before carrageenan challenge measured 4 hrs post carrageenan challenge relative to control; type: functional; details: route subcutaneous; procedure, shortened: as §2
Staphylococcus aureus [6] = experiment: Antimicrobial activity against Staphylococcus aureus ATCC 29213 after 24 hrs by microdilution technique; type: functional; details: ATCC 29213, 24 h; procedure, shortened: as §1
Escherichia coli [7] = experiment: Antimicrobial activity against Escherichia coli ATCC 25922 after 24 hrs by microdilution technique; type: functional; details: ATCC 25922, 24 h
Procedure, shortened: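 MIC by two-fold serial microdilution on Mueller-Hinton agar per NCCLS 1997. Compounds were dissolved in DMSO at 1024, 512, 256, 128, 64, 32 and 16 […] and mixed with sterile nutrient agar, then inoculated with bacteria subcultured overnight at 37 °C on MHA (passaged at least twice). Incubation was 37 °C in a humid chamber and endpoints were read at 24 h. MIC is the lowest concentration completely inhibiting macroscopic growth. DMSO, organism-only and medium-only wells served as controls.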

Pseudomonas aeruginosa [8] = experiment: Antimicrobial activity against Pseudomonas aeruginosa ATCC […] after 24 hrs by microdilution technique; type: functional; procedure, shortened: as §1
Mycolicibacterium phlei = experiment: Antimicrobial activity against Mycobacterium phlei ATCC 10142 at 20 to 30 ug/ml after 24 hrs by disk diffusion method; type: functional, organism-based
Candida albicans = experiment: Antimicrobial activity against Candida albicans ATCC 10231 at 20 to 30 ug/ml after 24 hrs by disk diffusion method; type: functional, organism-based
Procedure, shortened: (§3)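 Disc diffusion per Bauer et al. Inhibition zones were recorded. DMSO served as the solvent control. Amoxicillin and fluconazole served as reference agents.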

Escherichia coli [9] = experiment: Antimicrobial activity against Escherichia coli ATCC 25922 at 20 to 30 ug/ml after 24 hrs by disk diffusion method; type: functional, organism-based; procedure, shortened: as §3
Pseudomonas aeruginosa [10] = experiment: Antimicrobial activity against Pseudomonas aeruginosa ATCC […] at 20 to 30 ug/ml after 24 hrs by disk diffusion method; type: functional, organism-based; procedure, shortened: as §3
Staphylococcus aureus [11] = experiment: Antimicrobial activity against Staphylococcus aureus ATCC 29213 at 20 to 30 ug/ml after 24 hrs by disk diffusion method; type: functional, organism-based; procedure, shortened: as §3
Bacillus subtilis [12] = experiment: Antimicrobial activity against Bacillus subtilis ATCC 6633 at 20 to 30 ug/ml after 24 hrs by disk diffusion method; type: functional, organism-based; procedure, shortened: as §3

MIC (Bacillus subtilis [1]): 512 µg/mL (≈ 1150 µM)
Structure (SMILES): Cc1c(-n2c(N)c(C#N)c(-c3ccccc3)c2-c2ccccc2)n(C)n(-c2ccccc2)c1=O
inhibition in vivo (Rattus norvegicus [2]): 36.5% | inhibition in vivo (Rattus norvegicus [3]): 9.5% | inhibition in vivo (Rattus norvegicus [4]): 62.6% | inhibition in vivo (Rattus norvegicus [5]): 64.7%

Structure (SMILES): Cc1c(-n2c(-c3ccccc3)c(-c3ccccc3)c3c2ncn2ncnc32)n(C)n(-c2ccccc2)c1=O
inhibition in vivo (Rattus norvegicus [2]): 4.92% | inhibition in vivo (Rattus norvegicus [3]): 1.73% | inhibition in vivo (Rattus norvegicus [4]): 9.9% | inhibition in vivo (Rattus norvegicus [5]): 28.7%

Structure (SMILES): CC1(C)S[C@@H]2[C@H](NC(=O)[C@H](N)c3ccc(O)cc3)C(=O)N2[C@H]1C(=O)O [AMOXICILLIN]
MIC (Bacillus subtilis [1]): 64 µg/mL (≈ 175 µM) | MIC (Staphylococcus aureus [6]): 1 µg/mL (≈ 2.74 µM) | MIC (Escherichia coli [7]): 256 µg/mL (≈ 701 µM) | MIC (Pseudomonas aeruginosa [8]): 64 µg/mL (≈ 175 µM)

Structure (SMILES): Cc1c(-n2c(-c3ccccc3)c(-c3ccccc3)c3c2ncn2nnnc32)n(C)n(-c2ccccc2)c1=O
Activity (Mycolicibacterium phlei): inactive | Activity (Candida albicans): inactive | Activity (Escherichia coli [9]): inactive | Activity (Pseudomonas aeruginosa [10]): inactive | Activity (Staphylococcus aureus [11]): inactive | Activity (Bacillus subtilis [12]): inactive

Structure (SMILES): Cc1c(-n2c(-c3ccccc3)c(-c3ccccc3)c3c(=S)[nH]cnc32)n(C)n(-c2ccccc2)c1=O
Activity (Mycolicibacterium phlei): inactive | inhibition in vivo (Rattus norvegicus [2]): 0% | Activity (Candida albicans): inactive | Activity (Escherichia coli [9]): inactive | inhibition in vivo (Rattus norvegicus [3]): 0% | inhibition in vivo (Rattus norvegicus [4]): 73.3% | Activity (Pseudomonas aeruginosa [10]): inactive | inhibition in vivo (Rattus norvegicus [5]): 64.3% | Activity (Staphylococcus aureus [11]): inactive | Activity (Bacillus subtilis [12]): inactive

Structure (SMILES): Cc1c(-n2c(N)c(C(N)=O)c(-c3ccccc3)c2-c2ccccc2)n(C)n(-c2ccccc2)c1=O
Activity (Mycolicibacterium phlei): inactive | inhibition in vivo (Rattus norvegicus [2]): 26.1% | Activity (Candida albicans): inactive | Activity (Escherichia coli [9]): inactive | inhibition in vivo (Rattus norvegicus [3]): 19.1% | inhibition in vivo (Rattus norvegicus [4]): 47.8% | Activity (Pseudomonas aeruginosa [10]): inactive | inhibition in vivo (Rattus norvegicus [5]): 62.5% | Activity (Staphylococcus aureus [11]): inactive | Activity (Bacillus subtilis [12]): inactive

Structure (SMILES): CC(C)Cc1ccc(C(C)C(=O)O)cc1 (stereo not drawn) [IBUPROFEN]
inhibition in vivo at 70 mg/kg (Rattus norvegicus [2]; dose equimolar to 70 mg/kg ibuprofen): 45% | inhibition in vivo (Rattus norvegicus [3]): 6.08% | inhibition in vivo (Rattus norvegicus [4]): 60.7% | inhibition in vivo (Rattus norvegicus [5]): 69.5%

Structure (SMILES): Cc1c(-n2c(-c3ccccc3)c(-c3ccccc3)c3c(Nc4ccccc4)ncnc32)n(C)n(-c2ccccc2)c1=O
inhibition in vivo (Rattus norvegicus [2]): 5.11% | inhibition in vivo (Rattus norvegicus [3]): 1.99% | inhibition in vivo (Rattus norvegicus [4]): 13% | inhibition in vivo (Rattus norvegicus [5]): 27.9%

Structure (SMILES): Cc1nc2c(c(-c3ccccc3)c(-c3ccccc3)n2-c2c(C)c(=O)n(-c3ccccc3)n2C)c(=O)[nH]1
Activity (Bacillus subtilis [1]): Active | inhibition in vivo (Rattus norvegicus [2]): 5.37% | inhibition in vivo (Rattus norvegicus [3]): 2.16% | inhibition in vivo (Rattus norvegicus [4]): 13.2% | inhibition in vivo (Rattus norvegicus [5]): 27.6%

MIC (Bacillus subtilis [1]): 512 µg/mL (≈ 1080 µM)
Structure (SMILES): Cc1c(-n2c(-c3ccccc3)c(-c3ccccc3)c3c(=N)[nH]cnc32)n(C)n(-c2ccccc2)c1=O
inhibition in vivo (Rattus norvegicus [2]): 2.35% | inhibition in vivo (Rattus norvegicus [3]): 0.89% | inhibition in vivo (Rattus norvegicus [4]): 11.4% | inhibition in vivo (Rattus norvegicus [5]): 27.5%

MIC (Bacillus subtilis [1]): 256 µg/mL (≈ 525 µM) | MIC (Staphylococcus aureus [6]): 256 µg/mL (≈ 525 µM)
Structure (SMILES): CC(=O)Nc1c(C#N)c(-c2ccccc2)c(-c2ccccc2)n1-c1c(C)c(=O)n(-c2ccccc2)n1C
inhibition in vivo (Rattus norvegicus [2]): 3.07% | inhibition in vivo (Rattus norvegicus [3]): 1.73% | inhibition in vivo (Rattus norvegicus [4]): 66.5% | inhibition in vivo (Rattus norvegicus [5]): 46.4%

Structure (SMILES): CCO/C=N/c1c(C#N)c(-c2ccccc2)c(-c2ccccc2)n1-c1c(C)c(=O)n(-c2ccccc2)n1C
Activity (Mycolicibacterium phlei): inactive | Activity (Candida albicans): inactive | Activity (Escherichia coli [9]): inactive | Activity (Pseudomonas aeruginosa [10]): inactive | Activity (Staphylococcus aureus [11]): inactive | Activity (Bacillus subtilis [12]): inactive

Structure (SMILES): Cc1c(-n2c(-c3ccccc3)c(-c3ccccc3)c3c(N/N=C/c4ccccc4)ncnc32)n(C)n(-c2ccccc2)c1=O
inhibition in vivo (Rattus norvegicus [2]): 59.6% | inhibition in vivo (Rattus norvegicus [3]): 47.8% | inhibition in vivo (Rattus norvegicus [4]): 90.8% | inhibition in vivo (Rattus norvegicus [5]): 48.4%

Structure (SMILES): Cc1c(-n2c(-c3ccccc3)c(-c3ccccc3)c3c(NN)ncnc32)n(C)n(-c2ccccc2)c1=O
inhibition in vivo (Rattus norvegicus [2]): 46.1% | inhibition in vivo (Rattus norvegicus [3]): 43.7% | inhibition in vivo (Rattus norvegicus [4]): 65.1% | inhibition in vivo (Rattus norvegicus [5]): 54%

MIC (Bacillus subtilis [1]): 256 µg/mL (≈ 541 µM)
Structure (SMILES): Cc1c(-n2c(-c3ccccc3)c(-c3ccccc3)c3c(=O)[nH]cnc32)n(C)n(-c2ccccc2)c1=O
Activity (Mycolicibacterium phlei): inactive | inhibition in vivo (Rattus norvegicus [2]): 60.6% | Activity (Candida albicans): inactive | Activity (Escherichia coli [9]): inactive | inhibition in vivo (Rattus norvegicus [3]): 63% | inhibition in vivo (Rattus norvegicus [4]): 60% | Activity (Pseudomonas aeruginosa [10]): inactive | inhibition in vivo (Rattus norvegicus [5]): 27.1% | Activity (Staphylococcus aureus [11]): inactive | Activity (Bacillus subtilis [12]): inactive

Structure (SMILES): Cc1ccccc1Nc1ncnc2c1c(-c1ccccc1)c(-c1ccccc1)n2-c1c(C)c(=O)n(-c2ccccc2)n1C
inhibition in vivo (Rattus norvegicus [2]): 5.17% | inhibition in vivo (Rattus norvegicus [3]): 1.95% | inhibition in vivo (Rattus norvegicus [4]): 13.3% | inhibition in vivo (Rattus norvegicus [5]): 28%

Structure (SMILES): Cc1c(-n2c(-c3ccccc3)c(-c3ccccc3)c3c(Cl)ncnc32)n(C)n(-c2ccccc2)c1=O
Activity (Mycolicibacterium phlei): inactive | Activity (Candida albicans): inactive | Activity (Escherichia coli [9]): inactive | Activity (Pseudomonas aeruginosa [10]): inactive | Activity (Staphylococcus aureus [11]): inactive | Activity (Bacillus subtilis [12]): inactive
